CHO parental Ca – ATP-evoked calcium signal inhibitors, parental CHO, primary screen, counter-screen for OX1R antagonist project, cell-based, fluorescence, Fluo-8 calcium dye. inhibition, % at 5.6 µM. AID 463079, 2010. actives 0.63% (n = 330,000). parental CHO-K1, ATP-induced calcium, Fluo-8 fluorescence;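 active = inhibition above that plate's mean sample inhibition plus 3 SD, cut at about 26% in these data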;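 also: 0% = ATP-challenged DMSO wells and 100% = DMSO wells without ATP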
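Test system: parental CHO cells; detection: calcium-sensitive Fluo-8 fluorescence; evaluation: percent inhibition of calcium signal; also added: ATP as calcium-mobilizing challenge; repeats: one well per compound; control set: ATP-challenged DMSO wells low, unchallenged DMSO wells high; compound: single nominal dose of 5.6 µM per compound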
OX1R antag-1 – OX1R (HCRTR1) antagonists, primary screen, fluorescence, CHO/OX1R cells, Fluo-8 calcium, orexin A; Fluo-8 calcium fluorescence; inhibition, % at 5 µM; actives 0.43% (n = 330,000); Orexin/Hypocretin receptor type 1 (Homo sapiens), O43613;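 active = inhibition above its plate's threshold, mean inhibition of all tested compounds on the plate plus 3 SD, cut at about 37% in these data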;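 also: 0% = orexin A challenge wells and 100% = SB-334867-A antagonist wells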
GPR7 antag – GPR7 receptor antagonists, primary screen, cell-based, fluorescence, single concentration | actives 1.1% (n = 290,000) | GPR7-expressing cells, fluorescence antagonist assay | Neuropeptides B/W receptor type 1 (Homo sapiens), P48145 | inhibition, % at 4.4 µM; in the data active = inhibition above about 16%, passing the limit was not always enough;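 also: cells stimulated with the agonist NPW; 0% = agonist with vehicle and 100% = vehicle without agonist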
Target sequence (P48145 whole entry, looked up): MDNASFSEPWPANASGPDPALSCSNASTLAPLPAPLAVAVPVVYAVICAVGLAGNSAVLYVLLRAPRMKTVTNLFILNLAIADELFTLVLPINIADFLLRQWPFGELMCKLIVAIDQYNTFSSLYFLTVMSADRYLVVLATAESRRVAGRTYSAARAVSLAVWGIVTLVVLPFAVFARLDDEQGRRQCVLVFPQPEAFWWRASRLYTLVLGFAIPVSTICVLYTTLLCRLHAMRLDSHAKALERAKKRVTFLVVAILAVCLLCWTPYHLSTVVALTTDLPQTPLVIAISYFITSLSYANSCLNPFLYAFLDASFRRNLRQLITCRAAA
OX1R antag-2 – antagonists of human orexin 1 receptor (OX1R) | OX1R-expressing cells, FRET antagonist read-out | inhibition, % at 6.6 µM | actives 1.8% (n = 330,000) | AID 485270, 2010; in the data active = inhibition mostly above about 38%, no sharp cut-off; inactive = mostly below about 40%;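 also: 0% = agonist challenge alone and 100% = reference antagonist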
GalR3 antagonist – GalR3 antagonists in HEK293 cells, primary screen, cell-based, fluorescence readout | Galanin receptor type 3 (Homo sapiens), O60755 | inhibition, % at 3 µM | actives 0.44% (n = 360,000) | HEK293 GalR3-CNG cAMP membrane potential fluorescence; galR3 body fused to GalR1 C-terminus;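 active = inhibition above the screen-wide average plus 3 SD, cut at about 13% in these data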;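 also: forskolin and galanin both at EC90 stimulate the cells; cAMP rise reported by CNG channel membrane potential dye signal; 0% = forskolin plus galanin with DMSO and 100% = forskolin alone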
Target sequence (O60755 1-299 limits assumed): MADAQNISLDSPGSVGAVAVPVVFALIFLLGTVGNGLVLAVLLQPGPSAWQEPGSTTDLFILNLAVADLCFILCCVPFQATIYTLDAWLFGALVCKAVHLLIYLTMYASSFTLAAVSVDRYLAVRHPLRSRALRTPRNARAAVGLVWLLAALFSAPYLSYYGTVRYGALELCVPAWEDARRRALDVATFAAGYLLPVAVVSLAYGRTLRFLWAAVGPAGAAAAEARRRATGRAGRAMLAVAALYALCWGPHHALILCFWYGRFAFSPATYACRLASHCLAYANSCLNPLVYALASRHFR
An asterisk follows results filed as active. Rows were chosen to be rich in hits. Some 3.1% of all compounds tested hit in one or more screens of this group.

Results for COc1ccc(-c2cc(C(=O)NCc3cccnc3)no2)cc1 ?
CHO parental Ca: -15; OX1R antag-1: 6; GPR7 antag: 18*; OX1R antag-2: 4; GalR3 antagonist: -8

Results for COc1ccccc1NC(=O)CSc1nc2ncccc2[nH]1 ?
CHO parental Ca: -19; OX1R antag-1: -22; GPR7 antag: -12; OX1R antag-2: 9; GalR3 antagonist: -3

What do the screens show for `CCCN1C(=O)/C(=C/c2ccc(N3CCCC3)c(C)c2)NC1=S`?
CHO parental Ca: 87*; OX1R antag-1: 93*; GPR7 antag: 4; OX1R antag-2: 22; GalR3 antagonist: 1

What do the screens show for `COc1ccc(C2CC(=O)C(c3ccccc3)=CN2Cc2ccccc2)cc1` (stereo not drawn)?
GalR3 antagonist: -7

Results for CC(=O)Nc1cccc(-c2ccnc3c2CC(C)(C(=O)Nc2ccc(Cl)cc2)O3)c1 (stereo not drawn) ?
GalR3 antagonist: 7

What do the screens show for `CCNc1ccc(C(=O)Nc2ccc3nc(C)sc3c2)cc1[N+](=O)[O-]`?
CHO parental Ca: -29; OX1R antag-1: -25; GPR7 antag: -4; OX1R antag-2: 60*; GalR3 antagonist: 3

What do the screens show for `CCOc1ccccc1NC(=O)c1cc(=O)c2ccccc2o1`?
CHO parental Ca: -8; OX1R antag-1: -5; GPR7 antag: -7; OX1R antag-2: 7; GalR3 antagonist: -9

How did COc1ccc(-c2cn(-c3ccc(OC)cc3)c3[n+]2-c2ccccc2CC3)cc1 do in these assays?
CHO parental Ca: -3; OX1R antag-1: -9; GPR7 antag: 24*; OX1R antag-2: -13; GalR3 antagonist: 0

Results for CN(C)S(=O)(=O)c1cc(NC(=O)COC(=O)CCSc2ccc(Cl)cc2)ccc1Cl ?
CHO parental Ca: -12; OX1R antag-1: -26; GPR7 antag: 21*; OX1R antag-2: 18; GalR3 antagonist: -5

How did Cc1ccc(C)c(-c2nnc(NC(=O)Cc3ccc(F)cc3)o2)c1 do in these assays?
CHO parental Ca: -1; OX1R antag-1: -14; GPR7 antag: 1; OX1R antag-2: 20

What do the screens show for `O=S(=O)(CCc1nc2ccccc2o1)c1ccc2ccccc2c1`?
CHO parental Ca: -12; OX1R antag-1: 2; GPR7 antag: -2; OX1R antag-2: 45*; GalR3 antagonist: -2

Results for O=[N+]([O-])c1ccc(S(=O)(=O)NCCN2CCOCC2)cc1 ?
CHO parental Ca: 8; OX1R antag-1: -28; GPR7 antag: 4; OX1R antag-2: 43*; GalR3 antagonist: -4

What do the screens show for `Cc1onc(-c2ccccc2)c1C(=O)Nc1nc(-c2ccc(F)c(F)c2)cs1`?
CHO parental Ca: -22; OX1R antag-1: -36; GPR7 antag: -24; OX1R antag-2: 18; GalR3 antagonist: -2

Results for COc1ccccc1N1N=C(c2ccc([N+](=O)[O-])cc2)CC1c1ccccc1 (stereo not drawn) ?
CHO parental Ca: 55*; OX1R antag-1: 58*; GPR7 antag: 9; OX1R antag-2: 7; GalR3 antagonist: 0

Results for CCOC(=O)C1=C(Cn2cnc3ccccc32)NC(=O)NC1c1cc(C)ccc1C (stereo not drawn) ?
CHO parental Ca: 95*; OX1R antag-1: 79*; GPR7 antag: 7; OX1R antag-2: 39; GalR3 antagonist: -4

Results for CC(CN1CCC(n2nccc2NC(=O)CCCc2ccccc2)CC1)c1ccccc1 (stereo not drawn) ?
GPR7 antag: -8; GalR3 antagonist: -2

What do the screens show for `O=C(O)[C@H]1CC=C[C@H]2CCN(Cc3ccc(Cl)c(Cl)c3)C(=O)[C@@H]12`?
CHO parental Ca: -16; OX1R antag-1: -33; OX1R antag-2: 9; GalR3 antagonist: 0

How did COC(=O)c1sccc1NC(=O)c1ccc(C)s1 do in these assays?
CHO parental Ca: -31; OX1R antag-1: -4; GPR7 antag: -1; OX1R antag-2: 56*; GalR3 antagonist: 5

How did COc1cc(N)c(C(O)c2nccc3cc(OC)c(OC)cc23)cc1OC (stereo not drawn) do in these assays?
CHO parental Ca: -9; OX1R antag-1: -10; GPR7 antag: -7; OX1R antag-2: 11; GalR3 antagonist: -9

How did Cc1nc2ccc(C(=O)Nc3ccc(N(C)C)cc3)cc2s1 do in these assays?
CHO parental Ca: -15; OX1R antag-1: 4; OX1R antag-2: 61*; GalR3 antagonist: 3

Results for CCOC(=O)c1sc(NC(=O)CCc2ccccc2)nc1C ?
CHO parental Ca: -12; OX1R antag-1: -21; GPR7 antag: 1; OX1R antag-2: 27; GalR3 antagonist: -12

Results for O=C(C[n+]1ccc(-c2nnc3n2CCC3)cc1)c1ccc(Cl)c(Cl)c1 ?
CHO parental Ca: -4; OX1R antag-1: -6; GPR7 antag: -8; OX1R antag-2: 53; GalR3 antagonist: 2

What do the screens show for `COc1ccc(/C=N/Nc2ncc(-c3ccccc3)cn2)c(OC)c1`?
CHO parental Ca: -11; OX1R antag-1: -44; GPR7 antag: -3; OX1R antag-2: 23; GalR3 antagonist: 1

How did Cc1ccc(C)c(NC(=S)N2CCC(NC(=O)C3CCCCC3)CC2)c1 do in these assays?
CHO parental Ca: -4; OX1R antag-1: -9; GPR7 antag: -7; OX1R antag-2: 17; GalR3 antagonist: -9

Results for N#Cc1ccc(NC(=O)CNc2cc(S(=O)(=O)N3CCOCC3)ccc2NCC2CCCO2)cc1 (stereo not drawn) ?
CHO parental Ca: 39*; OX1R antag-1: -24; GPR7 antag: -5; OX1R antag-2: -2; GalR3 antagonist: -1

How did O=C(NN=Cc1ccc(F)cc1)c1ccccc1NS(=O)(=O)c1cccs1 do in these assays?
CHO parental Ca: -6; OX1R antag-1: -6; OX1R antag-2: 25*; GalR3 antagonist: -5

How did CCCCN(C=O)c1c(CC)nc2ccc(C(=O)N3CCN(C(C)=O)CC3)cn12 do in these assays?
GalR3 antagonist: -6

Results for Cc1ccc(S(=O)(=O)N(C)C)cc1NC(=S)Nc1cccc2ccccc12 ?
CHO parental Ca: -22; OX1R antag-1: -13; GPR7 antag: 46*; OX1R antag-2: 49; GalR3 antagonist: -2

From PubChem
